From ChEMBL document CHEMBL1157688, “Novel tumor-targeted RGD peptide-camptothecin conjugates: synthesis and biological evaluation” (Bioorg Med Chem, 2010)
pIC50: −log10 of the molar value.

What was measured:
Integrin alpha-V/beta-5 [1] = target: T1, Integrin alpha-V/beta-5 (Homo sapiens, UniProt P06756+P18084); assay: Inhibition of integrin alphaVbeta5 receptor-mediated adhesion of human A498 cells to vitronectin after 1 hr by toluidine blue staining; format: cell-based
Summary of the method: (§1)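 Wells were coated 2 h at room temperature with human vitronectin and blocked 1 h with 1% BSA. Tumor cells in serum-free medium with 1% BSA were plated with compounds at 0.1 to 100 and incubated 1 h. Cells were washed with PBS, fixed 10 min in 4% paraformaldehyde and stained 10 min with 1% toluidine blue.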
Target sequence in this assay (P06756 31-889 limits assumed): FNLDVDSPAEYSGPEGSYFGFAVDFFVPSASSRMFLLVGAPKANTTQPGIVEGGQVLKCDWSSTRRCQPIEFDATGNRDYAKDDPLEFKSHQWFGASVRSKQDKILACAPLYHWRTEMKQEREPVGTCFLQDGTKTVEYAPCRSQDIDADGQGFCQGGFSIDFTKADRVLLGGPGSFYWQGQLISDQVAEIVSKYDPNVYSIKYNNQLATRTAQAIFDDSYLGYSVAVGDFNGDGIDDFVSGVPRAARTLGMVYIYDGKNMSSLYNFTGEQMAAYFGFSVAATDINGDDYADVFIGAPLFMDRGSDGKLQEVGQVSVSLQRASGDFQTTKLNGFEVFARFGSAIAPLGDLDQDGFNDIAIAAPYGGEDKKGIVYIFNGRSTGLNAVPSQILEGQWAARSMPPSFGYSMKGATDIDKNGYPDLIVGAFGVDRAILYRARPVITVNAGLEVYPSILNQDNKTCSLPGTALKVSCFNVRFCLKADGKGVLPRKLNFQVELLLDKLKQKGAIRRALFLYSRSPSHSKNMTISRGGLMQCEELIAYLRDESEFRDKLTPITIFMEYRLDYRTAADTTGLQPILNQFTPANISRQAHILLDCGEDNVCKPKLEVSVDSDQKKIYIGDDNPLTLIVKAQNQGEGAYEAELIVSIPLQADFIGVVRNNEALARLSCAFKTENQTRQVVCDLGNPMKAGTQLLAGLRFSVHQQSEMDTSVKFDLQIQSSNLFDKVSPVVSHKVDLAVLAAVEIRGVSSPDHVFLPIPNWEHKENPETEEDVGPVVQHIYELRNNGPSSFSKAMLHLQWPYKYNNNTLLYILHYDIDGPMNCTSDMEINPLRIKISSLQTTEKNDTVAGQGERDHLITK
Target sequence in this assay (P06756 891-1048 limits assumed): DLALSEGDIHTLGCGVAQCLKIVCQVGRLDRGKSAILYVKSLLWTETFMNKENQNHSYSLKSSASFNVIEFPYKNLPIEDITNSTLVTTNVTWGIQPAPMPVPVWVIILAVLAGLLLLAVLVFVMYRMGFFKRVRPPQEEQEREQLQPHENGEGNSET
Target sequence in this assay (P18084 24-799 limits assumed): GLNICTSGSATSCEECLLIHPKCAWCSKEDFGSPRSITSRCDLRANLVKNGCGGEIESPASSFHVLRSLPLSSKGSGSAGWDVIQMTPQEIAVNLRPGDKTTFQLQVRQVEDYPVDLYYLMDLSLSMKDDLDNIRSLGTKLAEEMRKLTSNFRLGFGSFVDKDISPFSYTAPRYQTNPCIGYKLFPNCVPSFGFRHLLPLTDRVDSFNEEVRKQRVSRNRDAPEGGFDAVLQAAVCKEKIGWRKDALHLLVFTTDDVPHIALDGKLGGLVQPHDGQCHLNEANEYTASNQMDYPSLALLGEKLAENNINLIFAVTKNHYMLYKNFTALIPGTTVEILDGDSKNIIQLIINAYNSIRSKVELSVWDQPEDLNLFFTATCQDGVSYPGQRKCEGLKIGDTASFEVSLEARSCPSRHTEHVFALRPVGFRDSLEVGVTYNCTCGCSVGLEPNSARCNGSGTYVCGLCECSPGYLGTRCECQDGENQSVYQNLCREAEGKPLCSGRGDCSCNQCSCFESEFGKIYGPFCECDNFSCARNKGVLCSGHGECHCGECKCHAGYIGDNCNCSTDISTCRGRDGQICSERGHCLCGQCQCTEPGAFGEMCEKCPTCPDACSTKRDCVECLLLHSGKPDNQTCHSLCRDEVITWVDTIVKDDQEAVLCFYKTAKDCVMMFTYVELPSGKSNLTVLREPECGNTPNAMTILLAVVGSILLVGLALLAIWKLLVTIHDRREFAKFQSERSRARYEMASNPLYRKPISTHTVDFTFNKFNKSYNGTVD

Mus musculus [2] = assay: AUC (0 to infinity) in nude mouse xenografted with human A2780 cells at 48 mg/kg, sc QD for 5 days; format: ADME, organism-based; parameters: time infinity, dose 48 mg/kg, route subcutaneous; settings: in vivo, 120 h
Integrin alpha-V/beta-3 [3] = target: T2, Integrin alpha-V/beta-3 (Homo sapiens, UniProt P05106+P06756); assay: Inhibition of integrin alphaVbeta3 receptor-mediated adhesion of human A498 cells to vitronectin after 1 hr by toluidine blue staining; format: cell-based; summary of the method: as §1
Target sequence in this assay (P05106 27-788 limits assumed): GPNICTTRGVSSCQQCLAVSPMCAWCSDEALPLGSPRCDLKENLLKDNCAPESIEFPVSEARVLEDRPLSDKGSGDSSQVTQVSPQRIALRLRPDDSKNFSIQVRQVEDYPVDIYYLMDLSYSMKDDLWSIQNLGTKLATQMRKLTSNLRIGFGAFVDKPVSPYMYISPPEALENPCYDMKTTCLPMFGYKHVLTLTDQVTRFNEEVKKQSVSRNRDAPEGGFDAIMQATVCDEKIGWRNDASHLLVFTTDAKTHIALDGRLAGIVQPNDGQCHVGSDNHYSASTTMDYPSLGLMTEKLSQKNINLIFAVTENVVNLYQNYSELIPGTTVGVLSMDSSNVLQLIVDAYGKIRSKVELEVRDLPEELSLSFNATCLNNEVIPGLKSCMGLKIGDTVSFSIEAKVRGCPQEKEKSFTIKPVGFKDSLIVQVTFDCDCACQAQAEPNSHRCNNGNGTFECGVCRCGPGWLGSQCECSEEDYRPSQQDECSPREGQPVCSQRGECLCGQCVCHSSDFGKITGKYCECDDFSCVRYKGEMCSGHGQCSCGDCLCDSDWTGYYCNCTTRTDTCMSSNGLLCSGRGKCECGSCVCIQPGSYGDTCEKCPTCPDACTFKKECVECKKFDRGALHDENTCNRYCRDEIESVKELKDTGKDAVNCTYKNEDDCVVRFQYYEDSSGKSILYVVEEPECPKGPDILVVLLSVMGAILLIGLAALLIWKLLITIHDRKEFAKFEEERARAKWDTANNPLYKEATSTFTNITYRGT
Target sequence in this assay (P06756 31-889 limits assumed): as the sequence (P06756 31-889 limits assumed) above
Target sequence in this assay (P06756 891-1048 limits assumed): as the sequence (P06756 891-1048 limits assumed) above

A498 [4] = assay: Cytotoxicity against human A498 cells after 72 hrs by sulforhodamine B assay; format: functional, cell-based; settings: A498, 72 h
Summary of the method: (§2)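 Tumor cells were seeded in 96-well plates and exposed the next day to a range of drug concentrations for 72 h. Surviving cells were quantified by sulforhodamine B staining, and IC50 ± SD was derived by curve fitting.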

PC-3 = assay: Cytotoxicity against human PC3 cells after 72 hrs by sulforhodamine B assay; format: functional, cell-based; settings: PC-3, 72 h; summary of the method: as §2
Mus musculus [5] = assay: AUC (0 to infinity) in nude mouse xenografted with human A2780 cells at 48 mg/kg, ip administered as single dose every fourth day for four times; format: ADME, organism-based; parameters: time infinity, dose 48 mg/kg, route intraperitoneal; settings: in vivo
A2780 [6] = assay: Cytotoxicity against human A2780 cells after 72 hrs by sulforhodamine B assay; format: functional, cell-based; settings: A2780, 72 h; summary of the method: as §2
Integrin alpha-V/beta-5 [7] = target: T1, Integrin alpha-V/beta-5; assay: Inhibition of integrin alphaVbeta5 receptor-mediated adhesion of human A2780 cells to vitronectin after 1 hr by toluidine blue staining; format: cell-based; summary of the method: as §1
Target sequence in this assay (P06756 31-889 limits assumed): as the sequence (P06756 31-889 limits assumed) above
Target sequence in this assay (P06756 891-1048 limits assumed): as the sequence (P06756 891-1048 limits assumed) above
Target sequence in this assay (P18084 24-799 limits assumed): as the sequence (P18084 24-799 limits assumed) above

A498 [8] = assay: Cellular uptake in human A498 cells at IC50 after 48 hrs by HPLC-FL analysis; format: ADME, cell-based; settings: a498, 48 h
Summary of the method: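 A-498 cells (6.2×10^5 per dish) were treated 24 h after seeding and sampled at 5, 24, 48 and 72 h. Cells were PBS-washed, scraped and pelleted, then lysed by five freeze-thaw cycles. Lysates were extracted with methanol/acetonitrile (1:1) and analyzed by isocratic HPLC with fluorescence detection. Lysate protein was measured by Bradford assay.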

Integrin alpha-V/beta-3 [9] = target: T2, Integrin alpha-V/beta-3; assay: Displacement of [125I]echistatin from integrin alphaVbeta3 receptor after 3 hrs by gamma counting; format: protein-complex assay; settings: for pIC50: read-out: IC50
Target sequence in this assay (P05106 27-788 limits assumed): as the sequence (P05106 27-788 limits assumed) above
Target sequence in this assay (P06756 31-889 limits assumed): as the sequence (P06756 31-889 limits assumed) above
Target sequence in this assay (P06756 891-1048 limits assumed): as the sequence (P06756 891-1048 limits assumed) above

Integrin alpha-V/beta-5 [10] = target: T1, Integrin alpha-V/beta-5; assay: Displacement of [125I]echistatin from integrin alphaVbeta5 receptor after 3 hrs by gamma counting; format: protein-complex assay
Target sequence in this assay (P06756 31-889 limits assumed): as the sequence (P06756 31-889 limits assumed) above
Target sequence in this assay (P06756 891-1048 limits assumed): as the sequence (P06756 891-1048 limits assumed) above
Target sequence in this assay (P18084 24-799 limits assumed): as the sequence (P18084 24-799 limits assumed) above

Integrin alpha-V/beta-5 [11] = target: T1, Integrin alpha-V/beta-5; assay: Binding affinity to integrin alphaVbeta5 receptor in human A498 cells; format: cell-based
Integrin alpha-V [12] = target: T3, Integrin alpha-V (Homo sapiens, UniProt P06756); assay: Binding affinity to integrin alphaV receptor in human PC3 cells; format: cell-based; settings: PC-3
Summary of the method: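 Tumor cells in serum-free medium with 1% BSA were plated for 1 h on wells precoated with 5 µg/ml human vitronectin and blocked with 1% BSA. Compounds were tested at 0.1–100 µM. Adherent cells were fixed with 4% paraformaldehyde, stained with 1% toluidine blue, solubilized in 1% SDS and read by absorbance. IC50 ± SD from curve fitting.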

Integrin alpha-V/beta-3 [13] = target: T2, Integrin alpha-V/beta-3; assay: Binding affinity to integrin alphaVbeta3 receptor in human A498 cells; format: cell-based
Integrin alpha-V/beta-5 [14] = target: T1, Integrin alpha-V/beta-5; assay: Binding affinity to integrin alphaVbeta5 receptor in human A2780 cells; format: cell-based
A2780 [15] = assay: Antitumor activity against human A2780 cells xenografted in nude mouse assessed as tumor volume inhibition at 0.42 mg/kg, sc QD for 5 days measured after 17 days of tumor implantation relative to control; format: functional; settings: route subcutaneous
Summary of the method: (§3)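 Nude mice bearing A2780 human ovarian carcinoma xenografts were dosed from day 2 after tumor injection, either ip every fourth day ×4 or sc daily ×5, at 10 mL/kg. Tumor volume was calculated from the shortest and longest diameters on day 16 or 17. TVI% is relative to vehicle-treated controls (mean ± SE, Mann–Whitney). Body weight was monitored for toxicity.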

Mus musculus [16] = assay: AUC (0 to infinity) in nude mouse xenografted with human A2780 cells at 0.42 mg/kg, sc QD for 5 days; format: ADME, organism-based; parameters: time infinity, dose 0.42 mg/kg, route subcutaneous; settings: in vivo, 120 h
A2780 [17] = assay: Antitumor activity against human A2780 cells xenografted in nude mouse assessed as tumor volume inhibition at 16.3 mg/kg, sc QD for 5 days; format: functional, organism-based; parameters: dose 16.3 mg/kg; summary of the method: as §3
Integrin alpha-V [18] = target: T3, Integrin alpha-V; assay: Inhibition of integrin alphaV receptor-mediated adhesion of human PC3 cells to vitronectin after 1 hr by toluidine blue staining; format: cell-based; settings: pc-3; summary of the method: as §1
A498 [19] = assay: Cellular uptake in human A498 cells at 0.064 uM after 5 hrs by HPLC-FL analysis; format: ADME, cell-based; settings: a498, 5 h
Summary of the method: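 A-498 cells (6.2 × 10⁵) were seeded in dishes and dosed 24 h later, then sampled at 5, 24, 48 and 72 h. Cells were PBS-washed, scraped, pelleted, lysed by five freeze–thaw cycles, and extracted with methanol/acetonitrile (1:1). Culture medium was extracted the same way. Analysis was by isocratic HPLC-FL (30% CH₃CN / 70% 0.1 M AcOH with 0.1% TEA, pH about 3.5), and lysate protein was measured by Bradford assay.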

Mus musculus [20] = assay: Metabolic stability in nude mouse xenografted with human A2780 cells assessed as release of free namitecan in blood at 48 mg/kg, sc QD for 5 days; format: ADME, organism-based; parameters: dose 48 mg/kg, route subcutaneous; settings: in vivo, 120 h
Mus musculus [21] = assay: Metabolic stability in nude mouse xenografted with human A2780 cells assessed as release of free namitecan in blood at 48 mg/kg, ip administered as single dose every fourth day for four times; format: ADME, organism-based; parameters: dose 48 mg/kg, route intraperitoneal; settings: in vivo
A2780 [22] = assay: Antitumor activity against human A2780 cells xenografted in nude mouse assessed as tumor volume inhibition at 48 mg/kg, sc QD for 5 days measured after 17 days of tumor implantation relative to control; format: functional; settings: route subcutaneous; summary of the method: as §3
A2780 [23] = assay: Antitumor activity against human A2780 cells xenografted in nude mouse assessed as tumor volume inhibition at 48 mg/kg, ip administered as single dose every fourth day for four times measured after 16 days of tumor implantation relative to control; format: functional; settings: 384 h, route intraperitoneal; summary of the method: as §3
[24] = Chemical stability assessed as half life at 100 uM at pH 7.4 by HPLC analysis; format: physicochemical; settings: buffer
Summary of the method: (§4)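 Compounds were dissolved in DMSO and diluted to 100 (final, 1% DMSO) in phosphate buffer for pH 7.4 or acetate buffer for pH 5.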

[25] = Chemical stability assessed as half life at 100 uM at pH 5 by HPLC analysis; format: physicochemical; settings: buffer; summary of the method: as §4

T3 sequence (P06756 31-889 limits assumed): as the sequence (P06756 31-889 limits assumed) above
T3 sequence (P06756 891-1048 limits assumed): as the sequence (P06756 891-1048 limits assumed) above

Structure (SMILES) | pIC50 (Integrin alpha-V/beta-5 [1]) | pIC50 (Integrin alpha-V/beta-3 [3]) | pIC50 (A498 [4]) | pIC50 (PC-3) | pIC50 (A2780 [6]) | pIC50 (Integrin alpha-V/beta-5 [7]) | pIC50 (Integrin alpha-V/beta-3 [9]) | pIC50 (Integrin alpha-V/beta-5 [10]) | other results
CC[C@@]1(O)C(=O)OCc2c1cc1n(c2=O)Cc2c-1nc1ccccc1c2/C=N\OCCNC(=O)CCC[C@@H]1NC(=O)[C@@H](Cc2ccccc2)NC(=O)[C@H](CC(=O)O)NC(=O)CNC(=O)[C@H](CCCNC(=N)N)NC1=O | 5.43 | 5.43 | 5.49 | 4.82 | 6.40 | 5.51 |  |  | AUC (Mus musculus [2]): 82 µg/h/mL; AUC (Mus musculus [5]): 82 µg/h/mL; Drug uptake (A498 [8]): Active
N=C(N)NCCC[C@@H]1NC(=O)[C@H](c2ccc(CNC(=O)COCCOCCOCC(=O)NN)cc2)NC(=O)[C@@H](Cc2ccccc2)NC(=O)[C@H](CC(=O)O)NC(=O)CNC1=O |  |  |  | < 3.00 | < 3.00 | 4.93 | 8.42 | 9.19 | 
N=C(N)NCCC[C@@H]1NC(=O)[C@H](c2ccc(CNC(=O)COCCOCCOCC(=O)O)cc2)NC(=O)[C@@H](Cc2ccccc2)NC(=O)[C@H](CC(=O)O)NC(=O)CNC1=O | 4.97 | 4.97 | < 3.00 | < 3.00 | < 3.00 | 4.91 | 8.40 | 9.46 | Activity (Integrin alpha-V/beta-5 [11]): Dose-dependent effect; Activity (Integrin alpha-V [12]): Dose-dependent effect; Activity (Integrin alpha-V/beta-3 [13]): Dose-dependent effect; Activity (Integrin alpha-V/beta-5 [14]): Dose-dependent effect
CC[C@@]1(O)C(=O)OCc2c1cc1n(c2=O)Cc2c-1nc1ccccc1c2/C=N/OCCNC(=O)CCC(=O)NCc1ccc(C[C@@H]2NC(=O)[C@@H](Cc3ccccc3)NC(=O)[C@H](CC(=O)O)NC(=O)CNC(=O)[C@H](CCCNC(=N)N)NC2=O)cc1 | 5.27 | 5.27 | 5.37 | 5.33 | 6.80 |  | 8.14 | 8.08 | 
CC[C@@]1(O)C(=O)OCc2c1cc1n(c2=O)Cc2c-1nc1ccccc1c2/C=N\OCCN |  |  | 7.19 | 6.44 | 8.31 |  |  |  | inhibition in vivo at 0.42 mg/kg (A2780 [15]): 43%; AUC (Mus musculus [16]): 2 µg/h/mL; inhibition (A2780 [17]): Toxic; IC50 (Integrin alpha-V/beta-3 [9]): Not Active; IC50 (Integrin alpha-V [18]): Not Active; Drug uptake (A498 [19]): Active
CC[C@@]1(O)C(=O)OCc2c1cc1n(c2=O)Cc2c-1nc1ccccc1c2/C=N/OCCNC(=O)COCCOCCOCC(=O)NCc1ccc(C[C@@H]2NC(=O)[C@@H](Cc3ccccc3)NC(=O)[C@H](CC(=O)O)NC(=O)CNC(=O)[C@H](CCCN=C(N)N)NC2=O)cc1 | 5.51 | 5.51 | 6.13 | 4.57 | 6.74 | 5.74 | 7.90 | 8.19 | Activity (Mus musculus [20]): 2.5%; Activity (Mus musculus [21]): 2.5%; inhibition in vivo at 48 mg/kg (A2780 [22]): 37%; Drug uptake (A498 [8]): Active; inhibition in vivo at 48 mg/kg (A2780 [23]): 43%
CC[C@@]1(O)C(=O)OCc2c1cc1n(c2=O)Cc2c-1nc1ccccc1c2CCC=O |  |  |  | 6.92 | 7.82 |  |  |  | 
CC[C@@]1(O)C(=O)OCc2c1cc1n(c2=O)Cc2c-1nc1ccccc1c2CC/C=N/NC(=O)COCCOCCOCC(=O)NCc1ccc(C[C@@H]2NC(=O)[C@@H](Cc3ccccc3)NC(=O)[C@H](CC(=O)O)NC(=O)CNC(=O)[C@H](CCCNC(=N)N)NC2=O)cc1 |  |  |  | 6.38 | 7.77 | 4.89 | 8.22 | 7.64 | half-life at 100 µM [24]: 348 min; half-life at 100 µM [25]: < 2 min
CC[C@@]1(O)C(=O)OCc2c1cc1n(c2=O)Cc2c-1nc1ccccc1c2/C=N/NC(=O)COCCOCCOCC(=O)NCc1ccc(C[C@@H]2NC(=O)[C@@H](Cc3ccccc3)NC(=O)[C@H](CC(=O)O)NC(=O)CNC(=O)[C@H](CCCNC(=N)N)NC2=O)cc1 |  |  |  | 6.66 | 7.05 | 5.17 | 7.93 | 7.22 | half-life at 100 µM [24]: 360 min; half-life at 100 µM [25]: 1500 min
CC[C@@]1(O)C(=O)OCc2c1cc1n(c2=O)Cc2c-1nc1ccccc1c2C=O |  |  |  | 6.89 | 8.52 |  |  |  | 
N=C(N)NCCC[C@@H]1NC(=O)[C@H](c2ccc(CNC(=O)CCC(=O)O)cc2)NC(=O)[C@@H](Cc2ccccc2)NC(=O)[C@H](CC(=O)O)NC(=O)CNC1=O | 4.47 | 4.47 | < 3.00 | < 3.00 | < 3.00 | 5.02 | 7.42 | 8.29 | Activity (Integrin alpha-V/beta-5 [11]): Dose-dependent effect; Activity (Integrin alpha-V [12]): Dose-dependent effect; Activity (Integrin alpha-V/beta-3 [13]): Dose-dependent effect; Activity (Integrin alpha-V/beta-5 [14]): Dose-dependent effect
N=C(N)NCCC[C@@H]1NC(=O)[C@H](CCCC(=O)O)NC(=O)[C@@H](Cc2ccccc2)NC(=O)[C@H](CC(=O)O)NC(=O)CNC1=O |  |  | < 3.00 | < 3.00 | < 3.00 |  |  |  | Activity (Integrin alpha-V/beta-5 [11]): Dose-dependent effect; Activity (Integrin alpha-V [12]): Dose-dependent effect; Activity (Integrin alpha-V/beta-3 [13]): Dose-dependent effect; Activity (Integrin alpha-V/beta-5 [14]): Dose-dependent effect
